Results of several laboratories.
Protocols differ between the studies behind these lines.
AVPR2: Vasopressin V2 receptor (AVPR2, Homo sapiens, UniProt P30518)
HTR1E: 5-hydroxytryptamine receptor 1E (HTR1E, Homo sapiens, UniProt P28566)

With `CN(C)c1ncnc2c1ncn2[C@@H]1O[C@H](CO)[C@@H](O)[C@H]1O` the EC50 was 46 µM (Adenosine receptor A3 (ADORA3, Homo sapiens, UniProt P0DMS8, I253Q); G protein activation; agonist).
With `CCCc1ccc(/N=C(/Nc2nnc(C)s2)N2N=C(C)SC2c2ccc(C)cc2)cc1` (stereo not drawn) the EC50 was 3.9 µM (AVPR2; cAMP; positive allosteric modulator).
The EC50 of `CN(C)CCOC1=Cc2ccccc2Sc2ccc(Cl)cc21` is reported as 0.622 µM (HTR1E; G protein activation; agonist; BRET).
With `CC(C)=CCNc1ncnc2c1ncn2[C@@H]1O[C@H](CO)[C@@H](O)[C@H]1O` the EC50 was 1.2 µM (Adenosine receptor A3 (ADORA3, Homo sapiens, UniProt P0DMS8, V169L); G protein activation; agonist).
The EC50 of `CC1=NN(/C(=N/c2nnc(C)s2)Nc2ccc(C)c(C)c2)C(c2ccc(F)c(C(F)(F)F)c2)S1` (stereo not drawn) is reported as > 50 µM (AVPR2; cAMP; positive allosteric modulator).
The EC50 of `CN1CCN2c3ncccc3Cc3ccccc3C2C1` (stereo not drawn) is reported as 0.755 µM (HTR1E; G protein activation; agonist; BRET).
`CC(C)=CCn1cnc(=N)c2[nH]cnc21` has an EC50 of 32 µM (G-protein coupled receptor 84 (GPR84, Homo sapiens, UniProt Q9NQS5); cAMP; agonist; luciferase).
`COc1ccccc1N1CCN(CCCCN2C(=O)c3ccccc3C2=O)CC1` gave an EC50 of 2.17 µM (HTR1E; G protein activation; agonist; BRET).
`CC1=NN(/C(=N\c2ccccc2F)Nc2nnc(C)s2)C(c2ccc(C)cc2)S1` (stereo not drawn) has an EC50 of 41.4 µM (AVPR2; cAMP; positive allosteric modulator).
